For data set [1], the target named is T1, Cytochrome P450 3A4 (Homo sapiens, UniProt P08684). Kind of data set: Drug level assessed as human recombinant CYP3A4-mediated compound formation treated with bosentan at 5 uM in presence of NADPH after 30 mins by LC-MS/MS analysis. Format: ADME. Particulars: recombinant enzyme, 0.5 h. The procedure, abridged:
(§1)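 Substrate at 5 μM final in 100 mM potassium phosphate, pH 7.4, incubated with human liver microsomes or baculovirus-expressed recombinant CYP3A4, 2D6 or 2C9. Reaction started with 1 mM NADPH and run 0, 15 and 30 min at 37 °C. Stopped with ice-cold acetonitrile containing labetalol internal standard, then centrifuged. Supernatant analysed by LC-MS/MS on a C18 column at 40 °C. Blank was enzyme without substrate.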

Data set [2] can be described thus: Drug level in human liver microsomes treated with bosentan at 5 uM in presence of NADPH after 30 mins by LC-MS/MS analysis. Format: ADME. Particulars: 0.5 h. The procedure, abridged:
as §1
For orientation: Liver microsomes are a subcellular fraction often used to study metabolism.

Data set [3] deals with T2, Cytochrome P450 2C9 (Homo sapiens, UniProt P11712). As to the kind of experiment: Drug level assessed as human recombinant CYP2C9-mediated compound formation treated with bosentan at 5 uM in presence of NADPH after 30 mins by LC-MS/MS analysis. Format: ADME. Particulars: recombinant enzyme, 0.5 h. The procedure, abridged: as §1
T2 sequence (P11712 whole entry): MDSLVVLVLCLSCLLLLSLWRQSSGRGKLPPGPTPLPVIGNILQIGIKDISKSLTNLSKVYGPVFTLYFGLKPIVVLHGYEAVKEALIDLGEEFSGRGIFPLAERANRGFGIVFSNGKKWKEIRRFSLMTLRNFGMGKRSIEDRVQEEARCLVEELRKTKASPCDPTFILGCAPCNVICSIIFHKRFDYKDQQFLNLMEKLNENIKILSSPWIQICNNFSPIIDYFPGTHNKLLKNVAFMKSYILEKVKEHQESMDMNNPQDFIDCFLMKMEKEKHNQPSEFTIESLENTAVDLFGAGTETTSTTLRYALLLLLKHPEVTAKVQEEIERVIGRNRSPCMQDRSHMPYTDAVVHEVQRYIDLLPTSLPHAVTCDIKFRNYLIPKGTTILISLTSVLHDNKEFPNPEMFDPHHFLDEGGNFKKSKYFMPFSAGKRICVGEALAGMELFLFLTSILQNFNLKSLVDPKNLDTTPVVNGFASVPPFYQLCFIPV
A short description of data set [4]: Retention time of the compound. Format: physicochemical.
For data set [5], the target named is T1, Cytochrome P450 3A4. Kind of data set: Drug level assessed as human recombinant CYP3A4-mediated compound formation treated with 4-(tert-Butyl)-N-(6-ethoxy-5-(2-methoxyphenoxy)-[2,2'-bipyrimidin]-4-yl)benzenesulfonamide at 5 uM in presence of NADPH after 30 mins by LC-MS/MS analysis. Format: ADME. To be noted: recombinant enzyme, 0.5 h. The procedure, abridged: as §1

Data set [6] is described as follows: Drug level in human liver microsomes treated with 4-(tert-Butyl)-N-(6-ethoxy-5-(2-methoxyphenoxy)-[2,2'-bipyrimidin]-4-yl)benzenesulfonamide at 5 uM in presence of NADPH after 30 mins by LC-MS/MS analysis. Particulars: 0.5 h. Format: ADME. The procedure, abridged: as §1
The target in data set [7] is T2, Cytochrome P450 2C9. Kind of data set: Drug level assessed as human recombinant CYP2C9-mediated compound formation treated with 4-(tert-Butyl)-N-(6-ethoxy-5-(2-methoxyphenoxy)-[2,2'-bipyrimidin]-4-yl)benzenesulfonamide at 5 uM in presence of NADPH after 30 mins by LC-MS/MS analysis. Format: ADME. To be noted: recombinant enzyme, 0.5 h. The procedure, abridged: as §1

Data set [8] is described as follows: Metabolic stability in human liver microsomes assessed as parent compound remaining at 5 uM in presence of NADPH after 30 mins by LC-MS/MS analysis. Format: ADME. Particulars: read-out: Stability. The procedure, abridged: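 Pooled human liver microsomes in 100 mM potassium phosphate, pH 7.4, with test compound at 5 μM final. Reaction started with 1 mM NADPH (final) and run at 37 °C in a shaking water bath for 0, 15 and 30 min. Stopped with an equal volume of ice-cold acetonitrile containing 0.6 μM labetalol as internal standard. Protein was spun out and the supernatant analysed by LC-MS/MS. Blank had no compound.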

Data set [9] concerns the target T1, Cytochrome P450 3A4. Kind of data set: Drug metabolism assessed as human recombinant CYP3A4-mediated metabolite formation by measuring parent compound remaining at 5 uM in presence of NADPH after 30 mins by LC-MS/MS analysis. Format: ADME. To be noted: recombinant enzyme, 0.5 h. The procedure, abridged:
as §1

Data set [10] has as its target T2, Cytochrome P450 2C9. As to the kind of experiment: Drug metabolism assessed as human recombinant CYP2C9-mediated metabolite formation by measuring parent compound remaining at 5 uM in presence of NADPH after 30 mins by LC-MS/MS analysis. Format: ADME. Particulars: recombinant enzyme, 0.5 h. The procedure, abridged:
as §1

Data set [11] is described as follows: Drug metabolism in human liver microsomes assessed as formation of 4-(1-hydroxy-2-methylpropan-2-yl)-N-(6-(2-hydroxyethoxy)-5-(2-methoxyphenoxy)-2,2'-bipyrimidin-4-yl)benzenesulfonamide at 5 uM in presence of NADPH after 30 mins by LC-MS/MS analysis. Format: ADME. To be noted: 0.5 h. The procedure, abridged: as §1
Data set [12] can be described thus: Drug metabolism in human liver microsomes assessed as formation of 4-tert-butyl-N-(6-(2-hydroxyethoxy)-5-(2-hydroxyphenoxy)-2,2'-bipyrimidin-4-yl)benzenesulfonamide at 5 uM in presence of NADPH after 30 mins by LC-MS/MS analysis. Particulars: 0.5 h. Format: ADME. The procedure, abridged:
as §1

The nature of data set [13]: Drug metabolism in human liver microsomes assessed as formation of 4-(1-hydroxy-2-methylpropan-2-yl)-N-(6-(2-hydroxyethoxy)-5-(2-hydroxyphenoxy)-2,2'-bipyrimidin-4-yl)benzenesulfonamide at 5 uM in presence of NADPH after 30 mins by LC-MS/MS analysis. Format: ADME. To be noted: 0.5 h. The procedure, abridged: as §1
In data set [14] the target is T1, Cytochrome P450 3A4. As to the kind of experiment: Drug metabolism assessed as human recombinant CYP3A4-mediated formation of 4-(1-hydroxy-2-methylpropan-2-yl)-N-(6-(2-hydroxyethoxy)-5-(2-methoxyphenoxy)-2,2'-bipyrimidin-4-yl)benzenesulfonamide at 5 uM in presence of NADPH after 30 mins by LC-MS/MS analysis. Format: ADME. To be noted: recombinant enzyme, 0.5 h. The procedure, abridged: as §1

Data set [15] has as its target T1, Cytochrome P450 3A4. As to the kind of experiment: Drug metabolism assessed as human recombinant CYP3A4-mediated formation of 4-tert-butyl-N-(6-(2-hydroxyethoxy)-5-(2-hydroxyphenoxy)-2,2'-bipyrimidin-4-yl)benzenesulfonamide at 5 uM in presence of NADPH after 30 mins by LC-MS/MS analysis. To be noted: recombinant enzyme, 0.5 h. Format: ADME. The procedure, abridged: as §1

Data set [16] deals with T1, Cytochrome P450 3A4. Kind of data set: Drug metabolism assessed as human recombinant CYP3A4-mediated formation of 4-(1-hydroxy-2-methylpropan-2-yl)-N-(6-(2-hydroxyethoxy)-5-(2-hydroxyphenoxy)-2,2'-bipyrimidin-4-yl)benzenesulfonamide at 5 uM in presence of NADPH after 30 mins by LC-MS/MS analysis. Format: ADME. Particulars: recombinant enzyme, 0.5 h. The procedure, abridged:
as §1

In data set [17] the target is T2, Cytochrome P450 2C9. Kind of data set: Drug metabolism assessed as human recombinant CYP2C9-mediated formation of 4-(1-hydroxy-2-methylpropan-2-yl)-N-(6-(2-hydroxyethoxy)-5-(2-methoxyphenoxy)-2,2'-bipyrimidin-4-yl)benzenesulfonamide at 5 uM in presence of NADPH after 30 mins by LC-MS/MS analysis. Format: ADME. To be noted: recombinant enzyme, 0.5 h. The procedure, abridged:
as §1

Another data set addresses Cytochrome P450 2D6 (Homo sapiens, UniProt P10635). As to the kind of experiment: Drug metabolism assessed as human recombinant CYP2D6-mediated metabolite formation by measuring parent compound remaining at 5 uM in presence of NADPH after 30 mins by LC-MS/MS analysis. Format: ADME. Particulars: recombinant enzyme, 0.5 h. The procedure, abridged:
as §1

Data set [18] in a line: Cytotoxicity against CHOK1 cells assessed as decrease in cell viability after 24 hrs by MTT assay. Format: toxicity, cell-based, Cricetulus griseus. Particulars: Chinese hamster, CHO-K1 cells. The procedure, abridged: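 CHO-k1 cells grown in phenol-red-free DMEM/F-12 with 10% FBS, seeded at 20,000 cells/well and allowed to attach overnight. Exposure was 24 h to 0.1–200 μM, with DMSO as vehicle control. MTT at 1 mg/mL for 3 h at 37 °C, formazan dissolved in DMSO, absorbance read at 570 nm. Data given as % OD of vehicle control; IC50 taken from dose–response curve fits.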

In a further data set the target is T3, Endothelin-1 receptor (Homo sapiens, UniProt P25101).
T3 sequence (P25101 whole entry): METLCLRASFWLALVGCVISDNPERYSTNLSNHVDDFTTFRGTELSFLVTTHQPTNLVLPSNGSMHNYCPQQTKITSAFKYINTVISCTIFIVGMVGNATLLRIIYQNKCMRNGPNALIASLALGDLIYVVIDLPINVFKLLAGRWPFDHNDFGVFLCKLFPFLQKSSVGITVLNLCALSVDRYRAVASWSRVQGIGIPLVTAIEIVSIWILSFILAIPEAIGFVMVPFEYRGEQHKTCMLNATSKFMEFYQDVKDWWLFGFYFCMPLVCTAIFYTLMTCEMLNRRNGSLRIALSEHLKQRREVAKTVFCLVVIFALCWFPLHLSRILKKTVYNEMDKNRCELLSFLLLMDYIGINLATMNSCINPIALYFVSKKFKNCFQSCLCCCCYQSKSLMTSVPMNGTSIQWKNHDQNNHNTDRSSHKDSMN
Kind of data set: Antagonist activity at ETA receptor in human SKNMC cells assessed as inhibition of endothelin-1-mediated Ca2+ mobilization by fura-2/AM dye-based spectrofluorimetric method.

Data set [19] has as its target T4, Endothelin receptor type B (Homo sapiens) (UniProt P24530).
T4 sequence (whole entry): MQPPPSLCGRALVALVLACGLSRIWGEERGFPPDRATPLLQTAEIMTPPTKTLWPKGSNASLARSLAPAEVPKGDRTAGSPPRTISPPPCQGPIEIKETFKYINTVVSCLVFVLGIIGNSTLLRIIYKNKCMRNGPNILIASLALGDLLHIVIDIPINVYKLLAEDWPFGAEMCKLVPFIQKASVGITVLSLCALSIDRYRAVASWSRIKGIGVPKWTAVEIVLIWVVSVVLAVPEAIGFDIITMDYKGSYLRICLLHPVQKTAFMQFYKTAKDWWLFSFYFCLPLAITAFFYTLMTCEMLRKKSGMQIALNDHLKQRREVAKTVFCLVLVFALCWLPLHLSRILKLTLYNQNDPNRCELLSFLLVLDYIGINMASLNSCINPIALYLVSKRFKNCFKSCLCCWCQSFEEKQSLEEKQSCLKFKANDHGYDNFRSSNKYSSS
Kind of data set: (§2) Antagonist activity at ETB receptor in human BSMC assessed as inhibition of endothelin-1 or 3-mediated Ca2+ mobilization preincubated for 5 mins followed by endothelin-1 or 3 addition by fura-2/AM dye-based spectrofluorimetric method. Format: functional. Background: Calcium flux is commonly read through the fluorescence of an indicator in the cells.

For data set [20], the target named is T5, Endothelin receptor type B (Homo sapiens, UniProt P24530).
T5 sequence (P24530 whole entry): T4 sequence (whole entry)
The description is as §2. Format: functional.

pIC50: −log10 of the molar value. Where a SMILES comes first, the peptide text is derived from it. [ ]: non-standard residue; d: D form. A value given as a limit tells only on which side of the number the result lay.

T1 sequence (P08684 whole entry): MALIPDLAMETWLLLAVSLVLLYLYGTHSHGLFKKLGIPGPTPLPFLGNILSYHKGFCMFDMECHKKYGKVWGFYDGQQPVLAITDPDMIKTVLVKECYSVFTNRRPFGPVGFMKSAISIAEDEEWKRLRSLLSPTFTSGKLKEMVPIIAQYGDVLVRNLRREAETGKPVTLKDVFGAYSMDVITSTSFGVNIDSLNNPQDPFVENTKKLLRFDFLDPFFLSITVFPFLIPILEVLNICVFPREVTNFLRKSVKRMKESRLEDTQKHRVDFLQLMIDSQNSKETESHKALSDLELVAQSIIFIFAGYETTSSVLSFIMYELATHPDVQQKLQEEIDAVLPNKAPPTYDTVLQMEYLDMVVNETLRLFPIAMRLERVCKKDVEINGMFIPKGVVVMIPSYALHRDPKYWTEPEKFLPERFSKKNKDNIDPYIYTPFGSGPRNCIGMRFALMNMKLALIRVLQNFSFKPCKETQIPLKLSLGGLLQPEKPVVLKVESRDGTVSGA
Sequence of Cytochrome P450 2D6 (P10635 whole entry): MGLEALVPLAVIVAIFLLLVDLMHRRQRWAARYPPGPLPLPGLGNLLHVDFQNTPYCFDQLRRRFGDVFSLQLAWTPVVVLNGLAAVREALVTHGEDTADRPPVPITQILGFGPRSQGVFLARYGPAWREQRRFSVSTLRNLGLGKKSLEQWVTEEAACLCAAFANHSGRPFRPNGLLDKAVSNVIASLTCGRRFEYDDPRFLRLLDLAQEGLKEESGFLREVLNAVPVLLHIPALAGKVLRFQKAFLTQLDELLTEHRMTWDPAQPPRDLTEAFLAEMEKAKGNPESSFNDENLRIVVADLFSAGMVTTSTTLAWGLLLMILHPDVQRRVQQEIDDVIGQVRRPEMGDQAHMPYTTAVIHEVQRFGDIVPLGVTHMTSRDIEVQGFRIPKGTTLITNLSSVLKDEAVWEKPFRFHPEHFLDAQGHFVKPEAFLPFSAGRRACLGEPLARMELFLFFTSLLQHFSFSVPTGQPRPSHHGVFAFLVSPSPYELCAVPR

For the molecule `COc1ccccc1Oc1c(NS(=O)(=O)c2ccc(C(C)(C)CO)cc2)nc(-c2ncccn2)nc1OCCO`, the Drug metabolism result (on Cytochrome P450 3A4 [1]; in data set [2]; at Cytochrome P450 2C9 [3]) was “Metabolite_Detected” throughout. The Retention_time in data set [4] came out at 3.79 min.

For the molecule `CCOc1nc(-c2ncccn2)nc(NS(=O)(=O)c2ccc(C(C)(C)CO)cc2)c1Oc1ccccc1OC`, the Drug metabolism result (at Cytochrome P450 3A4 [5]; in data set [6]; at Cytochrome P450 2C9 [7]) was “Metabolite_Detected” in each case. Also, in data set [4], the Retention_time was determined as 4.99 min.

The term IC50 denotes the midpoint of a concentration-inhibition curve. For `COc1ccccc1Oc1c(NS(=O)(=O)c2ccc(C(C)(C)C)cc2)nc(-c2ncccn2)nc1OCCO` [BOSENTAN], the remaining at 0.5 h, 5 µM in data set [8] amounted to 91.6%. The Stability is given as 20.9% at Cytochrome P450 3A4 [9], 75.8% on Cytochrome P450 2C9 [10] and above 99% at Cytochrome P450 2D6. Moreover, the Drug metabolism result (in data set [11]; in [12]; in [13]; at Cytochrome P450 3A4 [14]; at Cytochrome P450 3A4 [15]; on Cytochrome P450 3A4 [16]) was “Metabolite_Detected” in each case. At Cytochrome P450 2C9 [17], the Drug metabolism result is reported as “Metabolite_Detected”. This molecule also yielded a Retention_time in data set [4] of 5.1 min. In addition, the IC50 at 24 h in [18] amounted to 196000 nM.

As a reminder, the pIC50 is the negative decadic logarithm of the IC50, by convention in mol/L. For `CC(C)C[C@@H]1NC(=O)[C@@H](C(C)C)NC(=O)[C@@H]2CCCN2C(=O)[C@@H](CC(=O)O)NC(=O)[C@@H](Cc2c[nH]c3ccccc23)NC1=O` [BQ-123] (cyclo(L[dW][dD]P[dV])), the pIC50 at Endothelin-1 receptor is 9.21.

The term Kb denotes the affinity of an antagonist, worked out from how it opposes an agonist. For `CCCC[C@@H](NC(=O)[C@@H](Cc1cn(C(=O)OC)c2ccccc12)NC(=O)[C@H](CC(C)(C)C)NC(=O)N1[C@H](C)CCC[C@@H]1C)C(=O)O`, the antagonist equilibrium constant (Kb) in [19] came out at 0.5 nM. In addition, the pIC50 in data set [20] was 9.39.

Source of the values: ChEMBL document CHEMBL3861962 (Eur J Med Chem, 2016).
